The values below come from ChEMBL document CHEMBL1140385, “Synthesis and antibacterial activity of 3-substituted-6-(3-ethyl-4-methylanilino)uracils” (J Med Chem, 2005).

The structures appear in SMILES notation. Values after ≈ are worked out from the molar mass of the structure shown.

The test system of data set [1] is Staphylococcus aureus. Briefly: Effect on survival of staphylococcus aureus (Smith) ip-infected mice at a concentration 20 mg/kg. Type of data set: functional. Put shortly: (§1)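 Male pathogen-free Swiss-Webster mice (20-24 g), groups of five, infected ip with ca. 10⁸ CFU log-phase S. aureus Smith (grown 37 °C in LB, washed, in 0.5 mL LB). Single ip dose 15 min post-infection, in 10% DMSO/peanut oil or PBS. Survivors counted at 72 h post-infection.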

Data set [2] relates to Enterococcus faecium. Briefly: In vitro minimum inhibitory concentration against Enterococcus fecium upon incubation at 37 degree C for 16 to 24 hr by dissolving in DMSO (1%). The class given is functional. The procedure, abridged:
(§2)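 Broth microdilution (modified NCCLS M7-A4). Enterococci grown to log phase in brain-heart infusion broth, seeded at (3-7) × 10⁵ CFU/mL. Compounds 2-fold diluted from DMSO stocks, 20 to 1.25 µg/mL, final 1% DMSO, in duplicate. Incubated 37 °C, 16-24 h, with shaking. OD600 read.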

The subject of data set [3] is Enterococcus faecalis. Nature of the data set: In vitro minimum inhibitory concentration against Enterococcus faecalis upon incubation at 37 degree C for 16 to 24 hr by dissolving in DMSO (1%). Type of data set: functional. The procedure, abridged:
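Log-phase E. faecalis was grown in brain-heart infusion broth and seeded at (3-7) × 10^5 CFU/mL. Duplicate 2-fold dilutions ran from 20 to 1.25 µg/mL, final 1% DMSO. After 16-24 h at 37 °C with shaking, OD600 was read.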

Data set [4] relates to Staphylococcus aureus. Briefly: In vitro minimum inhibitory concentration against Staphylococcus aureus upon incubation at 37 degree C for 16 to 24 hr by dissolving in DMSO (1%). The class given is functional.
Data set [5] deals with Enterococcus faecium. Briefly: In vitro minimum inhibitory concentration against Vancomycin resistant Enterococci faecium upon incubation at 37 degree C for 16 to 24 hr by dissolving in DMSO (1%). Type of data set: functional. The procedure, abridged:
as §2

For data set [6], the system named is Staphylococcus aureus. Briefly: In vitro minimum inhibitory concentration against Methicillin-resistant Staphylococcus aureus upon incubation at 37 degree C for 16 to 24 hr by dissolving in DMSO (1%). Type of data set: functional. The procedure, abridged: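 Broth microdilution (modified NCCLS M7-A4). Staphylococci grown to log phase in Luria broth, seeded at (3-7) × 10⁵ CFU/mL. Compounds 2-fold diluted from DMSO stocks, 20 to 1.25 µg/mL, final 1% DMSO, in duplicate. Incubated 37 °C, 16-24 h, with shaking. OD600 read.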

For data set [7], the target named is DNA polymerase III PolC-type (Bacillus subtilis (strain 168), UniProt P13267). Briefly: Inhibitory concentration against Bacillus subtilis DNA polymerase IIIC using [3H]dTMP 250 pM (30 degree C for 10 min). The procedure, abridged:
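Homogeneous recombinant B. subtilis pol IIIC, 0.025-0.06 units, acted on activated calf thymus DNA with Mg2+, DTT, glycerol, dATP, dCTP, dTTP and [3H]dTTP, without dGTP. Compounds were serially diluted from DMSO. Reactions ran 10 min at 30 °C, were stopped with TCA-pyrophosphate, and the filter-collected precipitate was scintillation counted. Apparent Ki was read directly from this truncated assay; average standard deviation ±44%.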

The nature of data set [8]: Area under the plasma concentration curve determined in mouse after subcutaneous administration at 20 mg/kg. The following applies: in vivo, sc. Type of data set: ADME, organism-based. Set-up: dose 20 mg/kg, route subcutaneous. The procedure, abridged:
(§3)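 Male Swiss-Webster mice got single sc doses of 20 or 60 mg/kg in 30% aqueous HP-β-cyclodextrin, or 20, 200 or 400 mg/kg in KOH-neutralized PBS. Groups of three were bled by cardiac puncture before dosing and at 5, 15, 30, 60, 120 and 180 min, plus 360 min at 400 mg/kg. Plasma drug was measured by C18 reverse-phase HPLC at 282 nm against a spiked-plasma standard curve.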

A short description of data set [9]: Area under the plasma concentration curve determined in mouse after subcutaneous administration at 200 mg/kg. The following applies: in vivo, sc. The class given is ADME, organism-based. Also on record: dose 200 mg/kg, route subcutaneous. Put shortly: as §3
Data set [10] in a line: Area under the plasma concentration curve determined in mouse after subcutaneous administration at 400 mg/kg. The class given is ADME, organism-based. Also on record: dose 400 mg/kg, route subcutaneous. The following applies: in vivo, sc. The procedure, abridged: as §3
Data set [11] in a line: Maximum plasma concentration in mouse after peroral administration at 200 mg/kg. Set-up: dose 200 mg/kg, route oral. Type of data set: ADME, organism-based. The conditions noted are these: po. The procedure, abridged:
(§4)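 A single 200 mg/kg gavage dose in KOH-neutralized PBS was given to male Swiss-Webster mice. Blood was taken by cardiac puncture under halothane before dosing and at 15, 30, 60, 120 and 180 min. Heparinized plasma was deproteinized with equal-volume MeCN and quantified by C18 HPLC (282 nm) against a standard curve from compound-spiked plasma.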

A short description of data set [12]: Half life in mouse after peroral administration at 200 mg/kg. Type of data set: ADME, organism-based. Set-up: dose 200 mg/kg, route oral. The conditions noted are these: in vivo, po. Put shortly:
as §4

Data set [13] is described as follows: Maximum time taken to reach Cmax was determined in mouse after peroral administration at 200 mg/kg. Type of data set: ADME, organism-based. Also on record: dose 200 mg/kg, route oral. The following applies: in vivo, po. Put shortly: as §4
Data set [14] deals with Enterococcus faecalis. Nature of the data set: Serum effect on MIC of compound was measured against Enterococcus faecalis as ratio of MIC value in presence and absence of 50% fetal calf serum. The class given is functional. The procedure, abridged: (§5)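 Broth microdilution MIC was repeated with 50% fetal calf serum added to the growth medium (LB for S. aureus, brain-heart infusion broth for E. faecalis). The inoculum was (3-7) × 10^5 CFU/mL in 1% DMSO, incubated at 37 °C for 16-24 h, and read by OD600. The serum effect is the MIC with serum relative to the MIC without serum.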

Data set [15] relates to Staphylococcus aureus. Nature of the data set: Serum effect on MIC against Staphylococcus aureus (Smith) as ratio of MIC value in presence and absence of 50% fetal calf serum. Type of data set: functional. Put shortly:
as §5

Data set [16] relates to Staphylococcus aureus. Briefly: Effect on survival of staphylococcus aureus (Smith) ip-infected mice at a concentration 10 mg/kg. Type of data set: functional. The procedure, abridged: as §1
A short description of data set [17]: Area under the plasma concentration curve determined in mouse after peroral administration at 200 mg/kg. Type of data set: ADME, organism-based. Set-up: dose 200 mg/kg, route oral. The following applies: in vivo, po. The procedure, abridged:
as §4

Data set [18] can be described thus: Area under the plasma concentration curve determined in mouse after intravenous administration at 20 mg/kg. Also on record: dose 20 mg/kg, route intravenous. The class given is ADME, organism-based. The following applies: in vivo. The procedure, abridged:
(§6)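 Male Swiss-Webster mice (20-24 g) got a 20 mg/kg tail-vein iv bolus, either in 30% aqueous HP-β-cyclodextrin or in PBS neutralized with KOH. Groups of three were bled by cardiac puncture under halothane before dosing and at 2, 5, 15, 30, 60 and 120 min. Heparinized plasma was MeCN-treated and run on C18 HPLC at 282 nm against a spiked-plasma standard curve.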

Data set [19] concerns Staphylococcus aureus. Briefly: Effect on survival of staphylococcus aureus (Smith) ip-infected mice at 20 mg/kg. The class given is functional. The procedure, abridged: as §1
For data set [20], the system named is Staphylococcus aureus. Nature of the data set: In vitro minimum inhibitory concentration against Staphylococcus aureus (Smith) upon incubation at 37 degree C for 16 to 24 hr by dissolving in DMSO (1%). Type of data set: functional.
The nature of data set [21]: Area under the plasma concentration curve determined in mouse after subcutaneous administration at 60 mg/kg. Also on record: dose 60 mg/kg, route subcutaneous. The following applies: in vivo, sc. The class given is ADME, organism-based. Put shortly:
as §3

The nature of data set [22]: Half life in mouse after subcutaneous administration at 20 mg/kg. Type of data set: ADME, organism-based. Set-up: dose 20 mg/kg, route subcutaneous. The conditions noted are these: in vivo, sc. Put shortly:
as §3

The nature of data set [23]: Maximum plasma concentration in mouse after intravenous administration at 20 mg/kg. The class given is ADME, organism-based. Also on record: dose 20 mg/kg, route intravenous. The procedure, abridged:
as §6

A short description of data set [24]: Maximum plasma concentration in mouse after subcutaneous administration at 20 mg/kg. The class given is ADME, organism-based. Set-up: dose 20 mg/kg, route subcutaneous. The following applies: sc. The procedure, abridged:
as §3

A short description of data set [25]: Maximum plasma concentration in mouse after subcutaneous administration at 60 mg/kg. Set-up: dose 60 mg/kg, route subcutaneous. The conditions noted are these: sc. Type of data set: ADME, organism-based. Put shortly: as §3
A short description of data set [26]: Half life in mouse after intravenous administration at 20 mg/kg. Set-up: dose 20 mg/kg, route intravenous. The conditions noted are these: in vivo. Type of data set: ADME, organism-based. The procedure, abridged: as §6
Data set [27] can be described thus: Maximum time taken to reach Cmax was determined in mouse after subcutaneous administration at 20 mg/kg. Type of data set: ADME, organism-based. Set-up: dose 20 mg/kg, route subcutaneous. The conditions noted are these: in vivo, sc. The procedure, abridged: as §3
The nature of data set [28]: Maximum time taken to reach Cmax was determined in mouse after subcutaneous administration at 60 mg/kg. Set-up: dose 60 mg/kg, route subcutaneous. The conditions noted are these: in vivo, sc. Type of data set: ADME, organism-based. Put shortly: as §3

Sequence of DNA polymerase III PolC-type (P13267 whole entry, the tested form may be a part): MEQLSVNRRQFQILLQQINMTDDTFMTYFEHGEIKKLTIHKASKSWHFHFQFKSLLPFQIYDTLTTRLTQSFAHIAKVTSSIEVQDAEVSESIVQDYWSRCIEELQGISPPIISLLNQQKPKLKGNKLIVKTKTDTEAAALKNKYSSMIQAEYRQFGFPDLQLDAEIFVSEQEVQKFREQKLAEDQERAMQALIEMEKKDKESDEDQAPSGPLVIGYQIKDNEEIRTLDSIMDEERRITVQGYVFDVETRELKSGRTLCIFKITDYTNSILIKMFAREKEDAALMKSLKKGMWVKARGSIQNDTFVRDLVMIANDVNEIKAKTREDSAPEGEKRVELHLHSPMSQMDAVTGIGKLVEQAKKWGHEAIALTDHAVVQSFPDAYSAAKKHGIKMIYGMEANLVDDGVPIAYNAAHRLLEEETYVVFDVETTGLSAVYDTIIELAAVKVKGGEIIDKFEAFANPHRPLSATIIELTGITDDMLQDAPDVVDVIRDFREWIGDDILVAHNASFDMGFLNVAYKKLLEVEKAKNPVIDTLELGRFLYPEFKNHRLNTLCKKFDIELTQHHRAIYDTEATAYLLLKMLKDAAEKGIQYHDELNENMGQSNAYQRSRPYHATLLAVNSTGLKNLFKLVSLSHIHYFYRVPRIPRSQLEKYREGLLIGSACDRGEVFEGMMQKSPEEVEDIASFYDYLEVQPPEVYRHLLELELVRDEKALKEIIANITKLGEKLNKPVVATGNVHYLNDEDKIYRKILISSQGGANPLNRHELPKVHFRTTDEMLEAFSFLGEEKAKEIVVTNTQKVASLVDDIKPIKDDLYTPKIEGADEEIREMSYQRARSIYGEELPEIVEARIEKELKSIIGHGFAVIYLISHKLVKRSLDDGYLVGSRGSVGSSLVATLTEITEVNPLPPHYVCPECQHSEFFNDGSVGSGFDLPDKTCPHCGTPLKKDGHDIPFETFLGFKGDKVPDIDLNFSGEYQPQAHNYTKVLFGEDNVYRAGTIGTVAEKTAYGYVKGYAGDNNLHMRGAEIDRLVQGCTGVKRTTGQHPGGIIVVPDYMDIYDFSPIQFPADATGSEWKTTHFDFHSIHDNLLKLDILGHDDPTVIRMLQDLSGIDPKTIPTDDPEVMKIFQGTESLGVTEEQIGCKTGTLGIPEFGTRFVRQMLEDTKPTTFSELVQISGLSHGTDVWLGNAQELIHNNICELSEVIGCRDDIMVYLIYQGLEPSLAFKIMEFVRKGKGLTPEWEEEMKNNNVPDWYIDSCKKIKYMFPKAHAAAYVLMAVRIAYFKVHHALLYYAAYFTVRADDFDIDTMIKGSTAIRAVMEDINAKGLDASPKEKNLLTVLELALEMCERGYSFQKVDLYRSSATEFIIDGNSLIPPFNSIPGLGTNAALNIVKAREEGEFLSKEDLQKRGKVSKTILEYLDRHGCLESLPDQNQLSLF

What is called MIC is the lowest concentration found to suppress growth. A low value points to greater potency. The Ki is a measure of affinity in units of concentration, obtained from inhibition or displacement. A low value points to higher affinity. Usually AUC stands for the area under the concentration-time curve, a measure of exposure. Low readings indicate less exposure, high ones more exposure. What is called Cmax is the maximum level reached in the sampled fluid or tissue. As usually defined, the half-life is the time in which the quantity being followed falls by half. Read a high half-life as slow decline. As usually defined, the Tmax is the time at which the peak concentration occurs. As to `CCc1cc(Nc2cc(=O)n(CCCCN3CCOCC3)c(=O)[nH]2)ccc1C.Cl`, the Activity in the data set on Staphylococcus aureus [1] was 5; with Staphylococcus aureus [16], 4. In addition, the minimal inhibitory concentration (MIC) with Enterococcus faecium [2] stood at 10 µg/mL; against Enterococcus faecalis [3], 5 µg/mL; in the data set on Staphylococcus aureus [4], 10 µg/mL; in the data set on Enterococcus faecium [5] it was 5 µg/mL; in the data set with Staphylococcus aureus [6] it was 10 µg/mL. This molecule registered a Ki in data set [7] of 0.052 µM. Besides, the area under the curve (AUC) in [8] turned out to be 6770 ng·h/mL; in data set [9], 26900 ng·h/mL; in data set [10], 50700 ng·h/mL; in [17], 15400 ng·h/mL; in data set [18] it was 3900 ng·h/mL. Moreover, the peak level in data set [11] (Cmax) was 7300 ng/mL. This molecule gave a half-life in data set [12] of 111 min. Moreover, the time to peak (Tmax) in data set [13] was 60 min. For the same molecule, the figures for the “MIC+/MIC-” value in the data set with Enterococcus faecalis [14] and in the data set with Staphylococcus aureus [15] were 2 and 1.7, respectively.
As for `CCc1cc(Nc2cc(=O)n(CCCCN3CCOCC3)c(=O)[nH]2)ccc1C`, the minimal inhibitory concentration (MIC) was determined as 2.5 µg/mL (≈ 6.47 µM) against Enterococcus faecium [2]; 5 µg/mL (≈ 12.9 µM) against Enterococcus faecalis [3]; 10 µg/mL (≈ 25.9 µM) in the data set on Staphylococcus aureus [4]; 5 µg/mL (≈ 12.9 µM) in the data set with Enterococcus faecium [5]; 10 µg/mL (≈ 25.9 µM) in the data set with Staphylococcus aureus [6]. Besides, the results for the Activity in the data set on Staphylococcus aureus [19] and in the data set with Staphylococcus aureus [16] were 4 and 2, respectively. Moreover, the results for the “MIC+/MIC-” value in the data set with Enterococcus faecalis [14] and in the data set with Staphylococcus aureus [15] were 3.2 and 2.3, respectively.
For the molecule `CCc1cc(Nc2cc(=O)n(CCCCO)c(=O)[nH]2)ccc1C`, the Activity was 5 with Staphylococcus aureus [1] and 3 with Staphylococcus aureus [16]. The minimum inhibitory concentration (MIC) against Enterococcus faecium [2], against Enterococcus faecalis [3], in the data set on Staphylococcus aureus [20], against Enterococcus faecium [5] and with Staphylococcus aureus [6] was 5 µg/mL (≈ 15.8 µM) in each case. The molecule further yielded a Ki in [7] of 0.055 µM. Moreover, the AUC in data set [8] is 7780 ng·h/mL; in [21], 20200 ng·h/mL; in data set [18] it was 4800 ng·h/mL. Also, the half-life in data set [22] turned out to be 29.3 min; in data set [26] it was 33 min. Also, the results for the Cmax in data set [23], in data set [24] and in data set [25] were 53000 ng/mL, 5100 ng/mL and 13000 ng/mL, respectively. The Tmax in data set [27] and in data set [28] was 15 min throughout. In the data set on Staphylococcus aureus [15], the “MIC+/MIC-” value was 7.5.
